BAP1 block: human BAP1 deubiquitinase inhibition | Q92560 | recombinant BAP1, Ub-AMC hydrolysis fluorescence kinetic; active compounds read low | activity remaining (% of control), % at 20 µM | actives 0.48% (n = 72,000) | AID 436;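 active means activity remaining at or below 50% of control, provided the compound also passes the data quality filters; inactive means the rest, including low values that fail the filters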
JNK3 inh: inhibitors of human JNK3 kinase; P53779; purified JNK3 kinase activity, HTS; inhibition, % at 8 µM; actives 0.61% (n = 60,000); AID 746; in the data active means inhibition above about 17%
Target sequence (P53779 whole entry, looked up): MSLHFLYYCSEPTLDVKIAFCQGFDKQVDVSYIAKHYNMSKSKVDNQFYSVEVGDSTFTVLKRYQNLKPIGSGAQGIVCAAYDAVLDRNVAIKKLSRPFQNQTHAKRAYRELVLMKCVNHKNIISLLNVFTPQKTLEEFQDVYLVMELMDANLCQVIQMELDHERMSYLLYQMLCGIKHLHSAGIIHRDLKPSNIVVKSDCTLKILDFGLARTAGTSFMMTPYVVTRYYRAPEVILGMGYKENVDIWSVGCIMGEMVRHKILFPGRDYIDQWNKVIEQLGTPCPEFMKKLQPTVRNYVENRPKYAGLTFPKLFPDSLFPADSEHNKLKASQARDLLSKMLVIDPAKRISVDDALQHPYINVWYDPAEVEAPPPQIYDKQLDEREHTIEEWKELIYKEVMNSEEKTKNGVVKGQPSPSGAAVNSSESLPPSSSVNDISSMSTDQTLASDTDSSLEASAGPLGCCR
SF-1 act: activates the human nuclear receptor SF-1; Q13285; CHO-K1 Gal4-SF-1 LBD luciferase reporter; % increase over DMSO SF-1-specific signal; activation, % at 10 µM; actives 1.9% (n = 65,000); AID 522;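 active means activation above the mean activation of all tested compounds plus 3 SD, cut at about 50% in these data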
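Material: Gal4–SF-1 LBD one-hybrid luciferase reporter in CHO-K1 cells | Amount: 4,000 cells per well | Compound dosing: 10 µM single point, 1% DMSO | Schedule: 20 h compound treatment, 37 °C | Measured by: SteadyLite luciferase luminescence | Evaluation: Percent activation versus DMSO | Control set: DMSO-treated SF-1-transfected cells as negative, DMSO-treated mock-transfected cells lacking SF-1 as background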
RORA act: RORA (human) activation | P35398 | CHO-K1 Gal4-RORA LBD luciferase reporter, luminescence; percent increase over mock-subtracted basal signal | activation, % at 10 µM | actives 1.5% (n = 65,000) | AID 560;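 active means activation above the mean of all tested compounds plus 3 SD, cut at about 49% in these data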
Ec RNAP inh: Escherichia coli RNA polymerase inhibition; AID 559; actives 0.2% (n = 62,000); inhibition, %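 (tested at 10 µM)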; E. coli RNA polymerase, fluorescence transcription assay; in the data active means inhibition above about 20%
A number is an active result; . = inactive; / = no result given; ! = not confirmed by another sample. In the library only some 3.2% were active in any assay of this set; here they are far more common.

SMILES | BAP1 block | JNK3 inh | SF-1 act | RORA act | Ec RNAP inh
Cc1cc(NC(=O)CN2CCC(n3nnc4cc(C(F)(F)F)ccc43)CC2)no1 | . | . | . | . | .
Cc1ccnc(NC(=O)CCCOc2cc(=O)n(C)c3ccccc23)c1 | . | 27.3 | . | . | .
CC(O)CNc1ncnc2nc[nH]c12 (stereo not drawn) | / | / | . | . | .
NC1=NC(c2ccccc2)N(c2ccccc2)C(N)=N1 (stereo not drawn) | . | / | / | / | /
CC(C)(C)n1ncc2c(=O)n(CC(=O)NCCc3ccccc3)cnc21 | . | . | . | . | .
Cc1ccn2cc(C(=O)Nc3ccccc3N3CCOCC3)nc2c1 | . | . | . | 54.9 | .
CCCC(=O)Nc1ccc(NC(=O)c2ccccn2)cn1 | / | / | . | 89.1 | .
Cc1cccc(-n2ncc3c(NCCCO)ncnc32)c1 | . | . | 67.4 | 83.1 | .
CCN(CC)c1ccc(C=N/C(C#N)=C(\N)C#N)cc1 | . | . | 56.8 | . | .
O=C(CSCSCC(=O)NCC1CCCO1)NCC1CCCO1 (stereo not drawn) | . | . | . | . | .
Cc1nc2sc(C(c3ccccc3)N3CCN(C(=O)c4ccco4)CC3)c(O)n2n1 (stereo not drawn) | . | . | . | . | /
O=C(NC1CCCCCC1)c1cccs1 | . | . | . | . | .
COc1ccccc1OCC(=O)Nc1ccc(S(=O)(=O)Nc2nc(C)cc(C)n2)cc1 | . | . | . | . | 20.7
CCOc1ccc2nc(SCC(=O)c3cccs3)sc2c1 | . | . | 54.0 | . | /
O=C(CSc1nnc(CNc2ccc(Cl)cc2)o1)Nc1nc2c(s1)CCCC2 | . | . | . | . | 23.1
COc1cc(NC(=O)c2cc3sccc3n2C)cc(OC)c1 | . | . | 106.5 | 61.0 | .
COC(=O)CNc1c(-c2ccccn2)nc2ccc(Br)cn12 | / | / | 69.3 | 59.8 | .
Cc1ccc2nc(SCC(=O)NCC3CCCO3)c(C#N)cc2c1 (stereo not drawn) | . | . | . | . | .
COc1ccc2nc(NC(=O)c3ccc4ncsc4c3)sc2c1 | . | . | 61.0 | 54.1 | .
COc1cccc(C(=O)Nc2cccc(SC)c2)c1 | . | . | 80.7 | 51.3 | .
COC(=O)/C=c1/sc2nc3ccccc3n2c1=O | . | . | . | . | .
CCOC(=O)Nc1ccc2c(c1)Nc1ccccc1S2 | . | . | . | 52.9 | .
CCOC(=O)C(C)n1cnc2c(nnn2-c2ccc(OC)cc2)c1=O (stereo not drawn) | . | . | . | . | .
CC1CCN(C(=O)c2cc(-c3ccccc3O)on2)CC1 | . | . | 99.1 | 63.8 | .
Cn1cccc1CNC(=O)Nc1ccc(Cl)c(Cl)c1 | . | . | 66 | 60 | /
SMILES | BAP1 block | JNK3 inh | SF-1 act | RORA act | Ec RNAP inh
Oc1ccc(-c2cccc(-c3ccc(O)cc3)n2)cc1 | . | . | . | 51.8 | .
CCOC(=O)Cc1nnc(NC(=O)C(CC)Sc2nc(C)cc(=O)[nH]2)s1 (stereo not drawn) | . | . | . | . | .
CCN(CC)c1ccc(C=Nc2ccc(C#N)cc2)c(O)c1 | . | . | . | . | .
CSc1ccc(C2C(C#N)=C(N)N(c3ccccc3)C3=C2C(=O)CCC3)cc1 (stereo not drawn) | / | / | . | . | .
Cc1ccc(-c2nn(-c3ccccc3)cc2C(=O)N2CCOCC2)cc1 | . | . | . | . | .
c1ccc(Cn2ncc3c(NCc4ccco4)ncnc32)cc1 | . | . | . | . | .
CCOC(=O)C(C)n1cnc2c(cnn2-c2ccc(Cl)cc2)c1=O (stereo not drawn) | . | . | 70.0 | . | .
Cc1ccn2cc(C(=O)Nc3ccc4c(c3)OCCO4)nc2c1 | . | . | . | . | .
CCCc1nnc(NC(=O)c2cccc(OC)c2)s1 | . | . | . | 57.2 | .
Cn1c(SCc2ccccc2Cl)nnc1-c1cnccn1 | / | / | 56.1 | 51.5 | .
O=C(c1cc2nc(C3CC3)cc(C(F)(F)F)n2n1)N1CCCC1 | . | . | . | . | .
CCOC(=O)C1CCN(S(=O)(=O)c2ccc(-c3nc4ccccc4s3)s2)CC1 | . | . | 67.9 | . | .
CCOC(=O)CNc1c(-c2ccc(O)cc2)nc2ccc(Cl)cn12 | . | . | . | . | .
NC(=O)c1ccccc1N/C=C/C(=O)c1ccccc1 | . | . | . | . | .
CCCn1cnc2c(cnn2-c2ccc(F)cc2)c1=O | . | . | 52.4 | . | .
OCc1cn(-c2ccccc2)nc1-c1ccc2c(c1)OCCO2 | . | . | . | 73.1 | .
CCCCCCSc1nsc(NC(C)=O)n1 | . | . | . | 74.9 | .
C=CCn1c(SCC(=O)Nc2ccccc2OC)nnc1-c1ccccn1 | . | . | . | . | .
Cc1ccc(C2/C(=C(/O)c3cnn(-c4ccccc4)c3C)C(=O)C(=O)N2CCN2CCOCC2)o1 (stereo not drawn) | . | . | 54.5 | . | .
O=C(OCC(CO)OC(CO)n1ccc(=O)[nH]c1=O)c1ccccc1 (stereo not drawn) | . | . | . | . | .
Nc1nc(CSc2nc3ccccc3s2)nc(N2CCCCC2)n1 | . | . | . | . | .

Source: PubChem
